Experiment [1] relates to Mus musculus. Put plainly: In vivo inhibition of p185 phosphotyrosine in nu/nu nude mice bearing Fisher rat embryo cells transfected with human erbB-2 at 400 mg/kg. It is filed as functional. Summed up: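 FRE/erbB-2 cells were implanted subcutaneously in CD-1 (nu/nu) mice. At days 12-14 (~1 cm) the mice received 400 mg/kg ip. After 3 h, tumours were excised and extracted to isolate p185 phosphotyrosine. The value is percent inhibition.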

For experiment [2], the system named is Mus musculus. Put plainly: In vivo inhibition of p185 phosphotyrosine in nu/nu nude mice bearing Fisher rat embryo cells transfected with human erbB-2. It is filed as functional. Also on record: concentration or dose not given beside the values.
Experiment [3] concerns SK-BR-3. Description: In vitro inhibition of p185 erbB-2 oncoprotein in human breast cancer SK-BR-3 cells. Type of experiment: functional, cell-based. A digest of the protocol:
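Cellular assay with read-out as depletion of p185 erbB-2 protein after drug treatment of the cells. This depletion tracks inhibition of p185 autophosphorylation.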

Experiment [4] deals with Mus musculus. Put plainly: In vivo inhibition of p185 phosphotyrosine in nu/nu nude mice bearing Fisher rat embryo cells transfected with human erbB-2 at 200 mg/kg. Type of experiment: functional. Summed up:
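Nude CD-1 (nu/nu) mice bearing subcutaneous FRE/erbB-2 tumours were dosed ip at 200 mg/kg at days 12-14 (~1 cm tumours). Tumours were removed 3 h later and extracted for p185 phosphotyrosine. The value is percent inhibition.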

pIC50: −log10 of the molar value.

In experiment [1], `CO[C@H]1/C=C\C=C(/C)C(=O)NC2=CC(=O)C(N)=C(C[C@@H](C)C[C@H](OC)[C@H](O)[C@@H](C)/C=C(\C)[C@@H]1OC(N)=O)C2=O` came in with an inhibition in vivo at 400 mg/kg of 59%. The compound `COc1ccccc1C(=O)CN1C(=O)/C(C)=C/C=C\[C@H](OC)[C@@H](OC(N)=O)/C(C)=C/[C@H](C)[C@@H](O)[C@@H](OC)C[C@H](C)CC2=C(N)C(=O)C=C1C2=O` came in with an Inhibition in experiment [2] of 50%. The compound also had a pIC50 in experiment [3] of 6.22. `CO[C@H]1C[C@H](C)CC2=C(N3CCC3)C(=O)C=C(NC(=O)/C(C)=C/CC[C@H](OC)[C@@H](OC(N)=O)/C(C)=C/[C@H](C)[C@H]1O)C2=O` gave an inhibition in vivo at 400 mg/kg in experiment [1] of 44%. `CO[C@H]1/C=C\C=C(/C)C(=O)NC2=CC(=O)C(N3CCC3)=C(C[C@@H](C)C[C@H](OC)[C@H](OC(C)=O)[C@@H](C)/C=C(\C)[C@@H]1OC(N)=O)C2=O` showed a pIC50 in experiment [3] of 7.15. The compound also gave an inhibition in vivo at 200 mg/kg in experiment [4] of 78%. In turn, `CO[C@H]1C[C@H](C)CC2=C(N)C(=O)C=C(NC(=O)/C(C)=C/CC[C@H](OC)[C@@H](OC(N)=O)/C(C)=C/[C@H](C)[C@H]1O)C2=O` gave an Inhibition in experiment [2] of 45%. Also, the negative logarithm of the IC50 (pIC50) in experiment [3] was 7.43. For `C=CCNC1=C2C[C@@H](C)C[C@H](OC)[C@@H](F)[C@@H](C)/C=C(\C)[C@H](OC(N)=O)[C@@H](OC)/C=C\C=C(/C)C(=O)NC(=CC1=O)C2=O` the same measures were 50% and 6.59. For `CO[C@H]1/C=C\C=C(/C)C(=O)NC2=CC(=O)C(N)=C(C[C@@H](C)C[C@H](OC)[C@@H](F)[C@@H](C)/C=C(\C)[C@@H]1OC(N)=O)C2=O`, in experiment [3], the pIC50 is 6.85. In experiment [4], this compound yielded an inhibition in vivo at 200 mg/kg of 46%.

The values are drawn from ChEMBL document CHEMBL1128590, “erbB-2 oncogene inhibition by geldanamycin derivatives: synthesis, mechanism of action, and structure-activity relationships” (J Med Chem, 1995).
